Reference: ChEMBL document CHEMBL4387720, “Lead generation of 1,2-dithiolanes as exon 19 and exon 21 mutant EGFR tyrosine kinase inhibitors” (Bioorg Med Chem Lett, 2019)
pIC50, pKd: −log10 of the molar value.

Experiments:
[1] = biological target: T1, Epidermal growth factor receptor (Homo sapiens, UniProt P00533, L858R)
[2] = biological target: Epidermal growth factor receptor (Homo sapiens, UniProt P00533); experiment: Inhibition of probe binding to wild type EGFR (unknown origin) using rabbit reticulate lysate system after 1 hr by luminescence assay
Homo sapiens = species on record: Homo sapiens; experiment: Selectivity ratio, ratio of IC50 for probe binding to HER2 (unknown origin) to IC50 for probe binding to EGFR L858R mutant (unknown origin)
In short: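 Ratio of two IC50 values measured in the rabbit reticulocyte lysate competition binding assay: HER2 and EGFR L858R. Each IC50 comes from displacement of an active-site-dependent probe, read by luminescence, with a ten-point dose-response. Each IC50 is the average of triplicate experiments.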

[3] = biological target: Receptor tyrosine-protein kinase erbB-2 (Homo sapiens, UniProt P04626); experiment: Inhibition of probe binding to HER2 (unknown origin) using rabbit reticulate lysate system after 1 hr by luminescence assay
In short: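 Homogeneous competition binding in rabbit reticulocyte lysate with kinase expressed in the lysate. IC50 taken from a ten-point dose-response curve; value is the average of triplicate experiments.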

[4] = biological target: T1, Epidermal growth factor receptor; experiment: Binding affinity to human partial length EGFR L858R mutant (R669 to V1011 residues) expressed in bacterial expression system by kinomescan assay
In short: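 Competition binding against an immobilized active-site-directed ligand; bound kinase quantified by qPCR of its DNA tag. Kd taken from duplicate 11-point dose-response curves.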

[5] = Half life in rat S9 fraction; assay type: ADME, subcellular
[6] = biological target: Epidermal growth factor receptor (Homo sapiens, UniProt P00533, E746-A750DEL); experiment: Binding affinity to human partial length EGFR E746-A750 deletion mutant expressed in bacterial expression system by KinomeScan assay
In short: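 Competition binding against an immobilized active-site-directed ligand. Bound kinase is quantified by qPCR of its DNA tag. Kd values come from duplicate 11-point dose-response curves.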

[7] = biological target: T1, Epidermal growth factor receptor; experiment: Binding affinity to human partial length EGFR L858R mutant (R669 to V1011 residues) expressed in bacterial expression system under equilibrate/3-fold dilution/eqiulibrate condition by scanKINETIC assay
In short: (§1)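 Binding kinetics are read from Kd values measured under four dose-response arms. Arm A is full equilibration. Arm B is equilibrate, then 3-fold dilution, then equilibrate. Arm C is partial equilibration. Arm D is predilution followed by full equilibration. Comparing the arms assesses reversibility of binding.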

[8] = biological target: T1, Epidermal growth factor receptor; experiment: Binding affinity to human partial length EGFR L858R mutant (R669 to V1011 residues) expressed in bacterial expression system under full equilibrating condition by scanKINETIC assay
In short: as §1

[9] = biological target: T1, Epidermal growth factor receptor; experiment: Binding affinity to human partial length EGFR L858R mutant (R669 to V1011 residues) expressed in bacterial expression system under predilution/full equilibration condition by scanKINETIC assay
In short: as §1

[10] = biological target: T1, Epidermal growth factor receptor; experiment: Binding affinity to human partial length EGFR L858R mutant (R669 to V1011 residues) expressed in bacterial expression system under partial equilibration condition by scanKINETIC assay
In short: as §1

NCI-H322M [11] = experiment: Therapeutic index, ratio of LC50 for human NCI-H322M cells to GI50 for human NCI-H322M cells; assay type: functional
In short: (§2)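 NCI-60 panel screen using five-dose response curves, each value an average of 2 experiments. […] The therapeutic index is calculated as LC50/GI50 for the same cell line.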

MOLT-4 [12] = experiment: Cytotoxicity against human MOLT4 cells assessed as reduction in measured protein incubated for 48 hrs by SRB assay; assay type: functional; details: MOLT-4, 48 h, read-out: LC50 (the source's name)
In short: (§3)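 Tested in the NCI-60 panel with a five-dose response curve, each value the mean of 2 experiments.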

CCRF-CEM [13] = experiment: Cytotoxicity against human CCRF-CEM cells assessed as reduction in measured protein incubated for 48 hrs by SRB assay; assay type: functional; details: read-out: LC50 (the source's name)
In short: as §3

NCI-H322M [14] = experiment: Cytotoxicity against human NCI-H322M cells assessed as reduction in measured protein incubated for 48 hrs by SRB assay; assay type: functional; details: read-out: LC50 (the source's name)
In short: as §3

CCRF-CEM [15] = experiment: cells; assay type: functional; details: Homo sapiens, 48 h
MOLT-4 [16] = experiment: cells; assay type: functional; details: Homo sapiens, MOLT-4, 48 h
A549 = experiment: cells; assay type: functional; details: Homo sapiens, A549, 48 h
NCI-H322M [17] = experiment: cells; assay type: functional; details: Homo sapiens, 48 h
NCI-H460 = experiment: cells; assay type: functional; details: Homo sapiens, NCI-H460, 48 h
CCRF-CEM [18] = experiment: Therapeutic index, ratio of LC50 for human CCRF-CEM cells to GI50 for human CCRF-CEM cells; assay type: functional
In short: as §2

MOLT-4 [19] = experiment: Therapeutic index, ratio of LC50 for human MOLT4 cells to GI50 for human MOLT4 cells; assay type: functional
In short: as §2

[20] = Half life in human S9 fraction; assay type: ADME, subcellular

Chain of Epidermal growth factor receptor (Homo sapiens, UniProt P00533) (P00533 whole entry): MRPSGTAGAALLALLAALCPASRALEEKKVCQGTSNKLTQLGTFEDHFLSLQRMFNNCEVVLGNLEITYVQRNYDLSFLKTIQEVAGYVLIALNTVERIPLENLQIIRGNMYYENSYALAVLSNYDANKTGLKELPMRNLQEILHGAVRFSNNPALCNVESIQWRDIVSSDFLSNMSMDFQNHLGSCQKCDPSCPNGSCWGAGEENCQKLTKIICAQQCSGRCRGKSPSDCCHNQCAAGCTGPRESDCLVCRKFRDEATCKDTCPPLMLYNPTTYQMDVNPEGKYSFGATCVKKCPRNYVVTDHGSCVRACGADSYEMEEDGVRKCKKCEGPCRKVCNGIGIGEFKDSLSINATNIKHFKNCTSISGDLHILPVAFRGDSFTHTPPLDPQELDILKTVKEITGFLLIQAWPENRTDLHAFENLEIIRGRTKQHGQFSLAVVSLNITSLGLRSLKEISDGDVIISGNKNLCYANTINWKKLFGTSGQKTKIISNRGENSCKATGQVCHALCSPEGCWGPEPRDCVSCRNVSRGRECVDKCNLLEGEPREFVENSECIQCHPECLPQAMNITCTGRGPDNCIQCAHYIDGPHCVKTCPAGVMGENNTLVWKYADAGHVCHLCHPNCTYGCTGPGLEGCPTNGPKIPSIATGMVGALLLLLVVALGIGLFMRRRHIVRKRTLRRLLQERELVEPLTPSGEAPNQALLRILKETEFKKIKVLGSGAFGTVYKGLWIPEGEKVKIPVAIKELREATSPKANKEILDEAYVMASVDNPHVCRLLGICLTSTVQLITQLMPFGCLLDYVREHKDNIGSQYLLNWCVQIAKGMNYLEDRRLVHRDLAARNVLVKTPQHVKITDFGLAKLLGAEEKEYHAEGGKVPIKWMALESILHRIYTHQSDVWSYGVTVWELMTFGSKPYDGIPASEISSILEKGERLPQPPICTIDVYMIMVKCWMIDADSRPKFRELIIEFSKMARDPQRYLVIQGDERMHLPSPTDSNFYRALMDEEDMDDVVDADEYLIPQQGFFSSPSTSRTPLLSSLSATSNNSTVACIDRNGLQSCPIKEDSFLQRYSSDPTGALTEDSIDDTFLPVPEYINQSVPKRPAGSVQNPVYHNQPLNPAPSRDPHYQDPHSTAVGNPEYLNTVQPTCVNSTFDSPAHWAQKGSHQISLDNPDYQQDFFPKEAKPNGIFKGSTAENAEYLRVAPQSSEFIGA
T1 sequence (P00533 25-1210 L858R limits assumed): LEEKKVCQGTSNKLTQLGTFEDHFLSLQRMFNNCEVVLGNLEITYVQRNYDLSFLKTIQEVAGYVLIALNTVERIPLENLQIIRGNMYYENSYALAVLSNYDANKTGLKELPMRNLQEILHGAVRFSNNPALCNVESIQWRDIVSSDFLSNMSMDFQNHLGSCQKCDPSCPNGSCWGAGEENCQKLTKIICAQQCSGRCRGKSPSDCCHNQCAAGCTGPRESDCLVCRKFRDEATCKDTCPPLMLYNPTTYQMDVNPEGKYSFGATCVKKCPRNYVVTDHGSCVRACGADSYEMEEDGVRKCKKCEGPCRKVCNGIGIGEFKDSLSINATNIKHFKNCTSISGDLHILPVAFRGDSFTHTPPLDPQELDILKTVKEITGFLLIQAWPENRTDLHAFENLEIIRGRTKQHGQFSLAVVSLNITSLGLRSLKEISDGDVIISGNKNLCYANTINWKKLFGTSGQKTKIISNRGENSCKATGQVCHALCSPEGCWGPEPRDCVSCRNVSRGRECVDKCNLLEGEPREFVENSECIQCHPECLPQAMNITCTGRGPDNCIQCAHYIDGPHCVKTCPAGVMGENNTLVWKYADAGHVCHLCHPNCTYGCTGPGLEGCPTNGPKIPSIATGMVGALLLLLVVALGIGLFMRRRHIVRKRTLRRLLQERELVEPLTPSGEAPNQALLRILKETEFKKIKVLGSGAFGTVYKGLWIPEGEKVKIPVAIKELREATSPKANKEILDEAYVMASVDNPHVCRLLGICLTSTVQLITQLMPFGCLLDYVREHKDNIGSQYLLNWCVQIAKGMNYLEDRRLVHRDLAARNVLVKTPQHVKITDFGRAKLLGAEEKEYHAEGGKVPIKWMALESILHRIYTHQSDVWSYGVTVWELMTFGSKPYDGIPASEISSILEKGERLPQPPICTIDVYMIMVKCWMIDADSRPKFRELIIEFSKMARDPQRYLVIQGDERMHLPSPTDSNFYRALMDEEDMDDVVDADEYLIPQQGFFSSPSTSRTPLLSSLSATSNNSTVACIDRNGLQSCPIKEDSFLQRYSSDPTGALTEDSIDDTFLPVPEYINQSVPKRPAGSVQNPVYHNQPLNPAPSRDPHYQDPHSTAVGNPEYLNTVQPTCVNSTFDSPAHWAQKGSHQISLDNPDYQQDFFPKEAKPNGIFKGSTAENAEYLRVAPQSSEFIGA
Chain of Receptor tyrosine-protein kinase erbB-2 (P04626 whole entry): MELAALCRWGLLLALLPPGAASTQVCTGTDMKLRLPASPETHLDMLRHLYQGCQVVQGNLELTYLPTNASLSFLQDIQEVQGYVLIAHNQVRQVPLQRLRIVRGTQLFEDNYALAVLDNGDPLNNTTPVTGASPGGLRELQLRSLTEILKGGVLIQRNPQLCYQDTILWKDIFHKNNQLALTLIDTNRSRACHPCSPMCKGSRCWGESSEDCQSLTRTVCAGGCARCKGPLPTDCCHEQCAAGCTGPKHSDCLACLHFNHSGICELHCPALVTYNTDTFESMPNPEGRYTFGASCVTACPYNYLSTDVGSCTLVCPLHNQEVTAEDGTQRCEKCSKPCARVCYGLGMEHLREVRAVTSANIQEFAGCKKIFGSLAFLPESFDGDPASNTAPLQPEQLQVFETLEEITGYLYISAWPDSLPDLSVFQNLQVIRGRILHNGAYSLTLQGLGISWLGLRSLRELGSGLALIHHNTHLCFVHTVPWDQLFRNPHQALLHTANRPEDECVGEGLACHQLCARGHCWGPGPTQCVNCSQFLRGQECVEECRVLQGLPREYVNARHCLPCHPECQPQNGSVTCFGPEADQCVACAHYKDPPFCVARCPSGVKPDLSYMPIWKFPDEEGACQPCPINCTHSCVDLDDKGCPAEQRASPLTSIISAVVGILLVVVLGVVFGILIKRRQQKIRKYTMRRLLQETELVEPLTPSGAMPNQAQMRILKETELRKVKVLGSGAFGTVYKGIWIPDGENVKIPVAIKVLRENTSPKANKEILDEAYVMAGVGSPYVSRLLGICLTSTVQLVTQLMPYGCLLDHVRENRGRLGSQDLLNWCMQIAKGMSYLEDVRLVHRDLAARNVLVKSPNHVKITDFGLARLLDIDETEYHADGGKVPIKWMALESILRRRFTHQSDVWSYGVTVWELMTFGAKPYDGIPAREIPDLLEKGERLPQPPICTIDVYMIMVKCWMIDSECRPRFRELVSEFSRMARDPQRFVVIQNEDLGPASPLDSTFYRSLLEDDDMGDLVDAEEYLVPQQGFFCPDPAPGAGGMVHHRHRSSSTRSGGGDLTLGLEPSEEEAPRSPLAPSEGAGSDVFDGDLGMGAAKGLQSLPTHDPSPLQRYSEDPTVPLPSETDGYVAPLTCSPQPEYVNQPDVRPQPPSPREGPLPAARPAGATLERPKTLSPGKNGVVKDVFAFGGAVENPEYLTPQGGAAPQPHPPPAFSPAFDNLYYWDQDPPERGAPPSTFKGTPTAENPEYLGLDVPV
Chain of Epidermal growth factor receptor (Homo sapiens, UniProt P00533, E746-A750DEL) (P00533 whole entry E746-A750del, looked up): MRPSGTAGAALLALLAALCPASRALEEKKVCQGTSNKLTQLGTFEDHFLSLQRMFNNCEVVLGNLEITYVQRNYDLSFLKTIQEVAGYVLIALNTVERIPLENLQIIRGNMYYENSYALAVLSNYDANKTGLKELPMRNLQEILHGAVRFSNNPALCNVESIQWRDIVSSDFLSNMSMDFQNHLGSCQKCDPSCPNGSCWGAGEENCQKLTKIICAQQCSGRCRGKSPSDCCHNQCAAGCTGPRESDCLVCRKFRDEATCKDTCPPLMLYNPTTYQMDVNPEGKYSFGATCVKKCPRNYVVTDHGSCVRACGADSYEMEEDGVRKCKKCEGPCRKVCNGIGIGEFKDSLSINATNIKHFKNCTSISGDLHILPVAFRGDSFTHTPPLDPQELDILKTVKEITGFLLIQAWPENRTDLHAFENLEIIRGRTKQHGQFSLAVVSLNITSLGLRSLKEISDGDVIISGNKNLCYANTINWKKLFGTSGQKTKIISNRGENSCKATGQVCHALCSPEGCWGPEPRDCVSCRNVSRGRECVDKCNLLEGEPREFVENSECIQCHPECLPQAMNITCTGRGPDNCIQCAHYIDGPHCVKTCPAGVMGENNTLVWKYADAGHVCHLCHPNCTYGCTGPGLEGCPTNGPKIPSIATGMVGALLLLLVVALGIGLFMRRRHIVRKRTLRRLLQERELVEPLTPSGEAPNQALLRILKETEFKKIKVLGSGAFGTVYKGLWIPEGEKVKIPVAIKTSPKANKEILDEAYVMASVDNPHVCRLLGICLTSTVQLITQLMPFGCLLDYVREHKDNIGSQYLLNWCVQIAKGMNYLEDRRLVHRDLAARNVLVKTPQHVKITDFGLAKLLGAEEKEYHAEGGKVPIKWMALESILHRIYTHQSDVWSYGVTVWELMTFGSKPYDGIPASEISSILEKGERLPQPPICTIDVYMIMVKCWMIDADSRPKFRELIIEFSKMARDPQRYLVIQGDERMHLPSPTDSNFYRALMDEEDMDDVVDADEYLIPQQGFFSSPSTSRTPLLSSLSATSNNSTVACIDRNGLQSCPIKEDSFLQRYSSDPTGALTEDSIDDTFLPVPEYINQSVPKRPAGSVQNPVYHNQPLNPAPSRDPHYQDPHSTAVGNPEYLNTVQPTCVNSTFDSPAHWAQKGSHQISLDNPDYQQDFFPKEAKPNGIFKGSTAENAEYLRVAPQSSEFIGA

## COc1cc2ncnc(Nc3ccc(OCc4cccc(F)c4)c(Cl)c3)c2cc1NC(=O)CC1CCSS1 (stereo not given)
[1]
  pIC50: 8.24
[2]
  pIC50: 7.60

## N#Cc1cnc2ccc(NC(=O)CC3CCSS3)cc2c1Nc1ccc(OCc2cccc(F)c2)c(Cl)c1 (stereo not given)
[1]
  pIC50: 7.44
Homo sapiens
  Ratio IC50: > 25
[3]
  pIC50: 6.14
[2]
  pIC50: 6.79

## CCOc1cc2ncc(C#N)c(Nc3ccc(F)c(Cl)c3)c2cc1NC(=O)C1CSSC1
[1]
  pIC50: 6.66

## N#Cc1cnc2cc(OC[C@H](O)CO)c(NC(=O)C3CSSC3)cc2c1Nc1ccc(OCc2cccc(F)c2)c(Cl)c1
[1]
  pIC50: 7.70
[2]
  pIC50: 6.59

## CCOc1cc2ncc(C#N)c(Nc3ccc(OCc4cccc(F)c4)c(Cl)c3)c2cc1NC(=O)CCCCC1CCSS1 (stereo not given)
[1]
  pIC50: 7.48
[4]
  pKd: 7.49
[2]
  pIC50: 6.14

## CCOc1cc2ncc(C#N)c(Nc3ccc(F)c(Cl)c3)c2cc1NC(=O)CC1CCSS1 (stereo not given)
[1]
  pIC50: 6.52

## CC(C)NCC(O)COc1cccc2ccccc12 (stereo not given) [PROPRANOLOL]
[5]
  half-life: 27.5 min

## CCOc1cc2ncc(C#N)c(Nc3ccc(OCc4cccc(F)c4)c(Cl)c3)c2cc1NC(=O)C1CSSC1
[1]
  pIC50: 7.74
Homo sapiens
  Ratio IC50: > 25
[6]
  pKd: 6.96
[3]
  pIC50: 6.14
[2]
  pIC50: 6.68

## CC(=O)SCC(CSC(C)=O)C(=O)Nc1cc2c(Nc3ccc(OCc4cccc(F)c4)c(Cl)c3)c(C#N)cnc2cc1OC[C@H](O)CO
[7]
  pKd: 7.24
[8]
  pKd: 8.68
[9]
  pKd: 7.22
[10]
  pKd: 8.23

## COc1cc2ncnc(Nc3ccc(Oc4ccc(C)nc4)c(C)c3)c2cc1NC(=O)C1CSSC1
[1]
  pIC50: 6.38
Homo sapiens
  Ratio IC50: 1.4
[3]
  pIC50: 6.23
[2]
  pIC50: 6.18

## CCOc1cc2ncc(C#N)c(Nc3ccc(OCc4cccc(F)c4)c(Cl)c3)c2cc1NC(=O)C(CSC(C)=O)CSC(C)=O
[1]
  pIC50: 7.57
[6]
  pKd: 6.74
[4]
  pKd: 7.80
[2]
  pIC50: 6.47

## Cc1ccc(Oc2ccc(Nc3c(C#N)cnc4ccc(NC(=O)C5CSSC5)cc34)cc2C)cn1
[1]
  pIC50: < 5.00
[2]
  pIC50: < 5.00

## COc1cc2ncnc(Nc3ccc(Oc4ccc(C)nc4)c(C)c3)c2cc1NC(=O)CC1CCSS1 (stereo not given)
NCI-H322M [11]
  TI: >46.7
MOLT-4 [12]
  CC50: > 2600 nM
CCRF-CEM [13]
  CC50: > 50000 nM
NCI-H322M [14]
  CC50: > 50000 nM
CCRF-CEM [15]
  GI50: 220 nM
MOLT-4 [16]
  GI50: 160 nM
A549
  GI50: 760 nM
NCI-H322M [17]
  GI50: 1070 nM
NCI-H460
  GI50: 110 nM
CCRF-CEM [18]
  TI: >227
MOLT-4 [19]
  TI: 16.2

## N#Cc1cnc2ccc(NC(=O)C3CSSC3)cc2c1Nc1ccc(OCc2cccc(F)c2)c(Cl)c1
[1]
  pIC50: 6.70

## O=c1ccc2ccc(O)cc2o1 [UMBELLIFERONE]
[20]
  half-life: 26.6 min

## CCOc1cc2ncc(C#N)c(Nc3ccc(F)c(Cl)c3)c2cc1NC(=O)CCCCC1CCSS1 (stereo not given)
[1]
  pIC50: 6.38

## N#Cc1cnc2cc(OC[C@@H](O)CO)c(NC(=O)C3CSSC3)cc2c1Nc1ccc(OCc2cccc(F)c2)c(Cl)c1
[7]
  pKd: 8.08
[1]
  pIC50: 8.05
[8]
  pKd: 9.15
Homo sapiens
  Ratio IC50: > 25
[9]
  pKd: 7.80
[10]
  pKd: 8.72
[3]
  pIC50: 6.78
[2]
  pIC50: 6.90

## COc1cc2ncnc(Nc3ccc(OCc4cccc(F)c4)c(Cl)c3)c2cc1NC(=O)C1CSSC1
[1]
  pIC50: 8.19
[2]
  pIC50: 7.12

## Cc1ccc(Oc2ccc(Nc3c(C#N)cnc4ccc(NC(=O)CC5CCSS5)cc34)cc2C)cn1 (stereo not given)
[1]
  pIC50: < 5.00
[3]
  pIC50: < 5.00
[2]
  pIC50: 5.06
